{"source": "paper PMC2225610", "about": "(The Journal of General Physiology, 1999)", "key": {"[1]": {"biological_target": "T1, type 1 InsP3 receptor (cerebellar membranes) (Canis lupus familiaris, UniProt A0A8I3NKB2)", "conditions": "ref Kaftan et al., 1997; cited from earlier work"}, "[2]": {"biological_target": "T2, type 1 InsP3-gated Ca channel (Canis lupus familiaris, UniProt A0A8I3NKB2)", "T2 sequence (A0A8I3NKB2 1-2757)": "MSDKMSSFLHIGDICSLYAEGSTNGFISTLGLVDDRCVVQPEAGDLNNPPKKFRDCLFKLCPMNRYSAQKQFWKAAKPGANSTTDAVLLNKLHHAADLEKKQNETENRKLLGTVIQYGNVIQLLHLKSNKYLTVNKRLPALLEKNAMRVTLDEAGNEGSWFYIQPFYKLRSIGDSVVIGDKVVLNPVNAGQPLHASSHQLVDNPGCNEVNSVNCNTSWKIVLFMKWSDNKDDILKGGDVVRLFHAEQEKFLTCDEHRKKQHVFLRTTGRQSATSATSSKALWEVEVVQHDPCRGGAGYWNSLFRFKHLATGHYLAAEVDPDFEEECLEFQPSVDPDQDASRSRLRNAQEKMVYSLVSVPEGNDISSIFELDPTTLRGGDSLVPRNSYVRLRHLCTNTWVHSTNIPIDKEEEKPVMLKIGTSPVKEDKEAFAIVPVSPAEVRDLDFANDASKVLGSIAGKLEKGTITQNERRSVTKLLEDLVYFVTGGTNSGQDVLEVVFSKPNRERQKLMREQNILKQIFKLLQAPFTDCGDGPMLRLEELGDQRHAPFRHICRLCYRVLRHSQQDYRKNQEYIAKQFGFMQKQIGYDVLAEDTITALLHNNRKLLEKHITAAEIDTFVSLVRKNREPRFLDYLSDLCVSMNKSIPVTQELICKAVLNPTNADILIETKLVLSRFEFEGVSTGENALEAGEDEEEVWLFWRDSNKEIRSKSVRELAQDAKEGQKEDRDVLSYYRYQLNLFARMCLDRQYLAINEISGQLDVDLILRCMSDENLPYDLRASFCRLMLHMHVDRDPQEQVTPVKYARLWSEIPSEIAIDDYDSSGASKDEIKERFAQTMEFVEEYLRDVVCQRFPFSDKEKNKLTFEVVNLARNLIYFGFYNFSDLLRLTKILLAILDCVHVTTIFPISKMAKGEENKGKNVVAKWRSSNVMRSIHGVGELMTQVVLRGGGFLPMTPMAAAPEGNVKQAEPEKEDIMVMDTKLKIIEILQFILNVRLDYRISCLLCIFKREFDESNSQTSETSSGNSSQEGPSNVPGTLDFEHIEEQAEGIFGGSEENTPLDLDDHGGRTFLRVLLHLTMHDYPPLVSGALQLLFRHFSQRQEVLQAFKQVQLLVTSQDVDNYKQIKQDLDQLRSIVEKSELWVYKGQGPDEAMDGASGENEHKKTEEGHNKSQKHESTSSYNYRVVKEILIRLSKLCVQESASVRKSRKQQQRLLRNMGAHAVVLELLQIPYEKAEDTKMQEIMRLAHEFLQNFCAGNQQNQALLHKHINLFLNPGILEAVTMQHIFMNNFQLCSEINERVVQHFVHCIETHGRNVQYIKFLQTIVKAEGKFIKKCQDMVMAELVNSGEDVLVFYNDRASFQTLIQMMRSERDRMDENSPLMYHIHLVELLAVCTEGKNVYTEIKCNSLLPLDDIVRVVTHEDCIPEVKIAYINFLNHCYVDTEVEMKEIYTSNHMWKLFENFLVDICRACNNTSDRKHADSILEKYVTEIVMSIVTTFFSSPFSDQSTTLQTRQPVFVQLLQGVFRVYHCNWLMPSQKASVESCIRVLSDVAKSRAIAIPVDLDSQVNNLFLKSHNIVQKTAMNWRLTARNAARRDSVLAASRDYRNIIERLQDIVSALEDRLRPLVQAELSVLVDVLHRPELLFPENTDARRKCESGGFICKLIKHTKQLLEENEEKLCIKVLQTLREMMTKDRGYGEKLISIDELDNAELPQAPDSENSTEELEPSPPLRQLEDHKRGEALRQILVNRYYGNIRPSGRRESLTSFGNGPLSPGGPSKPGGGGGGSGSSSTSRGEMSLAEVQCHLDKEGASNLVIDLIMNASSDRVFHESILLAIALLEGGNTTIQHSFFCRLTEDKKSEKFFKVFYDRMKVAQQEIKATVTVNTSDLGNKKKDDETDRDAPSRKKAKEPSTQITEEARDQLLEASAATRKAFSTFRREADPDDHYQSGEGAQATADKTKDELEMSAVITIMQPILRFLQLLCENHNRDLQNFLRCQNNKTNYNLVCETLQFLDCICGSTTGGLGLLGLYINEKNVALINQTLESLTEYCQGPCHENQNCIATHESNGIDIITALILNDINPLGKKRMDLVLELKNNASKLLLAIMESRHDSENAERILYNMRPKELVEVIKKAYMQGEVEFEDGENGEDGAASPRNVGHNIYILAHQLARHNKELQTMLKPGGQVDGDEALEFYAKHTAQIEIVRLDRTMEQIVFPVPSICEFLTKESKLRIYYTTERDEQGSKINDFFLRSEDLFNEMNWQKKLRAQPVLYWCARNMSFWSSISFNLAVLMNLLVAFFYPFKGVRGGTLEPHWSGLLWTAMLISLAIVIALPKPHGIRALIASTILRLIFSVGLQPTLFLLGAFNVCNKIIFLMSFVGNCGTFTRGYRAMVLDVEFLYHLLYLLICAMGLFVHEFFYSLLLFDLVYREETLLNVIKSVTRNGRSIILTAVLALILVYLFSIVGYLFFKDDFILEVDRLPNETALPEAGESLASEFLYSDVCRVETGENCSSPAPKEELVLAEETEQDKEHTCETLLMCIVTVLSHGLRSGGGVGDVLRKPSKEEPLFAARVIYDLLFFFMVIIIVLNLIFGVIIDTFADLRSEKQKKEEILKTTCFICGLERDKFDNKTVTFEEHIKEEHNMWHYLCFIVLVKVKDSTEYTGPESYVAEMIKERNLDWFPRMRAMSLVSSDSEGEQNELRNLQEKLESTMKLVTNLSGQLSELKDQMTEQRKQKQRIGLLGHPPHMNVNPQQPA", "conditions": "cited from earlier work"}, "[3]": {"biological_target": "T1, type 1 InsP3 receptor (cerebellar membranes)", "experiment": "InsP3 binding to cerebellar microsomes", "set-up": "species or system canine", "procedure,_shortened": "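Canine cerebellar microsomes prepared with protease inhibitors. Membranes added, incubated 8 min at 0° or 22°C, then pelleted at 40,000 g for 10 min for scintillation counting. Nonspecific binding measured with 40–160 μM unlabeled InsP3. Two-site Scatchard fit; 3–5 repeats, separate preparations.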"}, "[4]": {"system": "cerebellar Purkinje cells", "conditions": "flash photolysis; ref Khodakhah and Ogden, 1995; cited from earlier work"}, "intracellular Ca": {"system": "intracellular Ca", "conditions": "100 μM; ref Wakui et al., 1989; Petersen et al., 1991; cited from earlier work"}, "[5]": {"biological_target": "T2, type 1 InsP3-gated Ca channel", "experiment": "InsP3-gated channel activity in planar lipid bilayer", "assay_type": "biochemical, canine", "procedure,_shortened": "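Canine cerebellar microsomes fused into PE:PS (3:1) bilayers in decane. Cytosolic side: 500 μM Na-ATP, 500 μM EGTA, 110 mM Tris, 250 mM HEPES, pH 7.35, with CaCl2 to set free Ca, verified by BTC fluorescence. Luminal side: 53 mM Ba(OH)2 as carrier, 250 mM HEPES. InsP3 added to start activity. Held at 0 mV; filtered 1 kHz, digitized 5 kHz; open-time histograms compiled.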"}, "[6]": {"biological_target": "InsP3-gated Ca channel tetrameric complex", "experiment": "Mathematical model of the tetrameric InsP3-gated channel complex", "conditions": "read-out: Model dissociation constant, InsP3 low affinity site (J); 22°C", "procedure,_shortened": "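Tetramer model: each subunit has a medium-affinity InsP3 site, a low-affinity InsP3 site and a Ca site, giving 125 states. Assumes mass-action binding, diffusion-limited on-rates and identical subunits, solved at equilibrium. Low-affinity occupancy defines the active state, with open/closed transitions. Unknown parameters found by quasi-Newton iterative fitting to single-channel open probability and Ca-dependent binding data at 22°C; open-time histograms add constraints.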"}}, "note": "Entries after “also recorded” stand apart in the source; their conditions may differ. Like-named read-outs stand apart in the source and are kept apart here."}
{"smiles": "O=P(O)(O)OC1[C@H](O)[C@H](OP(=O)(O)O)C(OP(=O)(O)O)[C@H](OP(=O)(O)O)[C@H]1O", "note": "(stereo partly shown) [1,3,4,5-InsP4]", "values": [{"measurement": "Specificity of low affinity site for 1,4,5-InsP3 versus 1,3,4,5-InsP4", "setting": "[1]", "result": "low level of specificity"}]}
{"smiles": "[Ca+2]", "note": "[Ca, calcium]", "values": [{"measurement": "Inhibition of channel activity by Ca", "setting": "[2]; 5 μM Ca, 2 μM InsP3, ref Bezprozvanny et al., 1991", "result": "near complete inhibition"}, {"measurement": "Effect of Ca on maximal number of InsP3 binding sites", "setting": "[3]; 0° and 22°C", "result": "did not influence the maximal number of binding sites; also recorded: no evidence for an effect"}, {"measurement": "Hill coefficient of Ca-dependent inhibition of InsP3 binding", "setting": "[3]; 0°C", "result": 1.5}, {"measurement": "Ca-dependent increase in Kd of InsP3 binding", "setting": "[3]; 0°C, Ca 0.0004 to 10 μM, medium affinity site", "result": "~3.5", "unit": "fold"}, {"measurement": "Decrease of InsP3 binding by Ca", "setting": "[3]; 0°C, Ca increased from 0 to 100 μM, 10 nM InsP3", "result": 66, "unit": "%"}, {"measurement": "Hill coefficient of Ca-dependent inhibition of InsP3 binding", "setting": "[3]; 22°C", "result": 2.8}, {"measurement": "Reduction of InsP3 binding by Ca", "setting": "[3]; 22°C, 170 nM InsP3, Ca 0.1 to 10 μM", "result": 55, "unit": "%"}]}
{"smiles": "O=C(O)CN(CCOCCOCCN(CC(=O)O)CC(=O)O)CC(=O)O", "note": "[EGTA]", "values": [{"measurement": "Reversal of Ca-dependent inhibition of InsP3 binding by Ca chelation", "setting": "[3]; EGTA added after Ca", "result": "fully reversible; also recorded: completely reversed; also recorded: completely reversible"}]}
{"smiles": "O=P(O)(O)O[C@@H]1[C@H](O)[C@H](O)[C@@H](OP(=O)(O)O)[C@H](OP(=O)(O)O)[C@H]1O", "note": "[InsP3, inositol 1,4,5-trisphosphate]", "values": [{"measurement": "Intracellular InsP3 needed to induce Ca release", "setting": "[4]", "result": "at least 9 μM"}, {"measurement": "Effect of high InsP3 on Ca-dependent inhibition of channel activity", "setting": "[2]; 180 μM InsP3, ref Kaftan et al., 1997", "result": "overcame the Ca-dependent inhibition of channel activity"}, {"measurement": "Hill coefficient from single channel activity determinations", "setting": "[2]; ref Watras et al., 1991", "result": 1.0}, {"measurement": "Effect on intracellular Ca", "setting": "intracellular Ca", "result": "sustained elevation of intracellular Ca"}, {"measurement": "Channel open time constant, fast component", "setting": "[5]; 0.01 μM Ca, 2 μM InsP3", "result": 1.8, "unit": "ms"}, {"measurement": "Channel open time constant, slow component", "setting": "[5]; 0.01 μM Ca, 2 μM InsP3", "result": 9.3, "unit": "ms"}, {"measurement": "Channel open time constant, fast component", "setting": "[5]; 0.1 μM Ca", "result": 0.6, "unit": "ms"}, {"measurement": "Channel open time constant, slow component", "setting": "[5]; 0.1 μM Ca", "result": 4.7, "unit": "ms"}, {"measurement": "Kd", "setting": "[6]", "result": 10, "unit": "µM"}, {"measurement": "Q10 of temperature-dependent change in InsP3 binding affinity", "setting": "[3]; 0° vs 22°C, cerebellar membranes", "result": 2.3}, {"measurement": "Difference between medium and low affinity site dissociation constants", "setting": "[3]; 22°C (0.3 vs ∼10 μM)", "result": 30, "unit": "×"}, {"measurement": "Difference in dissociation constants between medium and low affinity sites", "setting": "[3]; 37°C (1 vs. 10 μM), predicted", "result": 10, "unit": "fold"}, {"measurement": "Kd", "setting": "[3]; read-out: Kd for InsP3 binding at high Ca, 22°C, 50 μM free Ca", "result": 1.78, "unit": "µM"}, {"measurement": "Kd", "setting": "[3]; read-out: Kd of InsP3 binding, medium affinity site, 22°C", "result": 0.312, "unit": "µM"}]}
{"smiles": "O=P(O)(S)O[C@@H]1[C@@H](O)[C@H](OP(O)(O)=S)[C@@H](OP(O)(O)=S)[C@H](O)[C@@H]1O", "note": "(stereo partly shown) [InsPS3]", "values": [{"measurement": "Effect on intracellular Ca", "setting": "intracellular Ca", "result": "sustained elevation of intracellular Ca"}]}
{"smiles": "[Ba+2]", "note": "[barium]", "values": [{"measurement": "Effect on Ca-dependent inhibition of InsP3 binding", "setting": "[3]; 100 μM free barium, data not shown", "result": "did not alter"}]}
